From ChEMBL document CHEMBL4359872, “Identification of potent triazolylpyridine nicotinamide phosphoribosyltransferase (NAMPT) inhibitors bearing a 1,2,3-triazole tail group” (Eur J Med Chem, 2019)
Values after ≈ are worked out from the molar mass of the structure shown. Active and inactive are the calls of the source. No cut-off for these calls is given here.

How the values were obtained:
[1] = Cytotoxicity against human SH-SY5Y cells assessed as cell viability at 1 uM measured after 48 hrs by MTT assay relative to control; assay type: cell-based; details: read-out: Activity
[2] = tested on: SH-SY5Y; assay: Cytotoxicity against human SH-SY5Y cells measured after 48 hrs by MTT assay; assay type: cell-based
[3] = biological target: Nicotinamide phosphoribosyltransferase (Mus musculus, UniProt Q99KQ4); assay: Inhibition of recombinant mouse wild-type NAMPT expressed in bacterial expression system using PRPP as substrate in presence of mouse NMNAT-3 measured for 1 hr by fluorescence assay
Sequence of Nicotinamide phosphoribosyltransferase (Q99KQ4 whole entry): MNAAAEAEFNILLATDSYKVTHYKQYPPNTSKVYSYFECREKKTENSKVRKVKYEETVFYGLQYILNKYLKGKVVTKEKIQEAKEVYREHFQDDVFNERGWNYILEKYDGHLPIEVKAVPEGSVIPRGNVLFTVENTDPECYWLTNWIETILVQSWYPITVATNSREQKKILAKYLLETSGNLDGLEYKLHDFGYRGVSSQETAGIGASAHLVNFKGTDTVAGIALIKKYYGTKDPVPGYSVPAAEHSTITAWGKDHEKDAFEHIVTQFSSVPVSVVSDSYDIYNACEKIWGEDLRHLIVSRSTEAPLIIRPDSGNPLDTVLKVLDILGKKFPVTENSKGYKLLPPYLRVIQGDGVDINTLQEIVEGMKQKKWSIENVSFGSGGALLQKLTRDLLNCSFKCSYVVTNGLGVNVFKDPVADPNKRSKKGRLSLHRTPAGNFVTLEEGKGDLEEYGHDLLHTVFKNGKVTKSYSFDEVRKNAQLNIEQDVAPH
How it was run: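 In vitro NAMPT enzymatic assay run as concentration-response curves, with IC50 derived from the curves. Mean ± SD of three independent experiments (n = 6).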

[4] = Permeability across apical side to basolateral side in human Caco2 cells at 30 uM after 4 hrs by HPLC analysis; assay type: ADME, cell-based; details: caco-2, 4 h
How it was run: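 Caco-2 monolayer used to measure apical-to-basal transfer, reported as % permeability and Papp. Terbutaline served as the positive control; n = 3.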

[5] = Kinetic aqueous solubility of the compound in 80:20 PBS/acetonitrile solution at 200 to 500 uM by HTS assay; assay type: physicochemical; details: read-out: Kinetic_solubility
[6] = biological target: Nicotinamide phosphoribosyltransferase (Homo sapiens) (UniProt P43490); assay: Inhibition of NAMPT in human SH-SY5Y cells assessed as reduction in NAD levels at 100 nM measured after 16 hrs by diaphorase and resazurin dye based fluorescence assay relative to control; assay type: cell-based
Sequence of Nicotinamide phosphoribosyltransferase (Homo sapiens) (P43490 whole entry, looked up): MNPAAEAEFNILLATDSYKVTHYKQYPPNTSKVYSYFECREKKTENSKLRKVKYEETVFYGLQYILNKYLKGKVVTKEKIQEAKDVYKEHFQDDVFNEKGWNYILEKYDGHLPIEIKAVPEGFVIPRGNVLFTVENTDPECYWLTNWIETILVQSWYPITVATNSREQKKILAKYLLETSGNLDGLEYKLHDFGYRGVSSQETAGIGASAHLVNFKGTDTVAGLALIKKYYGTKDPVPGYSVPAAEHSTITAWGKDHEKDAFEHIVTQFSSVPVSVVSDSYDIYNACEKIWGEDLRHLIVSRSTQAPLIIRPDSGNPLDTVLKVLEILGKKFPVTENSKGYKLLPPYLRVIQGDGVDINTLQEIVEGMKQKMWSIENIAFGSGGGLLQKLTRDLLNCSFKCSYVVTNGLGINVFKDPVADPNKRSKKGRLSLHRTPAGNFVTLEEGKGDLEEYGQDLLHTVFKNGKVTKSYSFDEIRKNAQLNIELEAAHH
How it was run: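 SH-SY5Y cells treated at 100 nM for 16 h, then NAD level reduction measured as % of control. Mean ± SD of two independent experiments (n = 6).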

[7] = Selectivity ratio of EC50 for cytotoxicity against human SH-SY5Y cells to IC50 for recombinant mouse wild-type NAMPT expressed in bacterial expression system; assay type: cell-based
[8] = Toxicity in Crl:CD Sprague-Dawley rat retina at 100 mg/kg, ip administered once daily for 5 days by hematoxylin and eosin staining based microscopic analysis; assay type: organism-based; details: in vivo, 120 h
[9] = Toxicity in Crl:CD Sprague-Dawley rat heart assessed as hypereosinophilia at 100 mg/kg, ip administered once daily for 5 days by hematoxylin and eosin staining based microscopic analysis; assay type: organism-based; details: in vivo, 120 h
[10] = Toxicity in Crl:CD Sprague-Dawley rat heart assessed as increase in cardiomyocytes cytoplasmic vacuolation at 100 mg/kg, ip administered once daily for 5 days by hematoxylin and eosin staining based microscopic analysis; assay type: organism-based; details: in vivo, 120 h
[11] = Toxicity in Crl:CD Sprague-Dawley rat heart assessed as interstitial expansion at 100 mg/kg, ip administered once daily for 5 days by hematoxylin and eosin staining based microscopic analysis; assay type: organism-based; details: in vivo, 120 h
[12] = Kinetic aqueous solubility of the compound in 80:20 PBS/acetonitrile solution at 200 uM by HTS assay; assay type: physicochemical; details: buffer
[13] = Half-life in human; assay type: ADME
[14] = Toxicity in Crl:CD Sprague-Dawley rat retina at 200 mg/kg, po administered once daily for 5 days via gavage by hematoxylin and eosin staining based microscopic analysis; assay type: organism-based; details: in vivo, 120 h
[15] = Toxicity in Crl:CD Sprague-Dawley rat heart assessed as hypereosinophilia at 200 mg/kg, po administered once daily via gavage for 5 days by hematoxylin and eosin staining based microscopic analysis; assay type: organism-based; details: in vivo, 120 h
[16] = Toxicity in Crl:CD Sprague-Dawley rat heart assessed as increase in cardiomyocytes cytoplasmic vacuolation at 200 mg/kg, po administered once daily for 5 days via gavage by hematoxylin and eosin staining based microscopic analysis; assay type: organism-based; details: in vivo, 120 h
[17] = tested on: 4T1; assay: Antitumor activity against mouse 4T1 cells implanted in BALB/c mouse assessed as reduction in tumour volume at 10 mg/kg, ip bid for 12 days by vernier caliper method; assay type: functional, organism-based
How it was run: (§1)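 Tumour cells implanted in the mammary gland. Dosing began at day 14, once tumours were palpable, after randomization into vehicle and treated groups of 4 mice each. Compound given intraperitoneally at 10 mg/kg twice a day for 12 consecutive days. Data are means of two independent experiments.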

[18] = tested on: 4T1; assay: Antitumor activity against mouse 4T1 cells implanted in BALB/c mouse assessed as reduction in tumor weight at 10 mg/kg, ip bid for 12 days; assay type: functional, organism-based; how it was run: as §1
[19] = tested on: 4T1; assay: Antitumor activity against mouse 4T1 cells implanted in Balb/c mouse mouse assessed as inhibition of tumor metastasis at 10 mg/kg, ip bid for 12 days measured post last dose by crystal violet staining based thioguanine clonogenic assay; assay type: functional, organism-based; how it was run: as §1
[20] = Toxicity in Crl:CD Sprague-Dawley rat heart assessed as interstitial expansion at 200 mg/kg, po administered once daily for 5 days via gavage by hematoxylin and eosin staining based microscopic analysis; assay type: organism-based; details: in vivo, 120 h
[21] = tested on: SH-SY5Y; assay: Cytotoxicity against human SH-SY5Y cells assessed as cell viability at 10 uM measured after 48 hrs by MTT assay relative to control; assay type: functional; details: read-out: Activity
[22] = Half-life in BALB/c mouse at 10 mg/kg, iv administered as single dose measured after 24 hrs by LC-ESI/MS analysis; assay type: ADME, organism-based; details: in vivo
How it was run: (§2)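 Mice given a single 10 mg/kg i.v. injection; serial blood sampling, then half-life, clearance and volume of distribution derived.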

[23] = AUC in BALB/c mouse at 10 mg/kg, iv administered as single dose measured after 24 hrs by LC-ESI/MS analysis; assay type: ADME, organism-based; parameters: time < 24 hr, dose 10 mg/kg, route intravenous; details: in vivo; how it was run: as §2
[24] = Clearance in BALB/c mouse at 10 mg/kg, iv administered as single dose measured after 24 hrs by LC-ESI/MS analysis; assay type: ADME, organism-based; details: in vivo; how it was run: as §2
[25] = Volume of distribution in BALB/c mouse at 10 mg/kg, iv administered as single dose measured after 24 hrs by LC-ESI/MS analysis; assay type: ADME, organism-based; details: in vivo; how it was run: as §2
[26] = Thermodynamic solubility of compound in water after 24 hrs by LC-UV based shake flask method; assay type: physicochemical; details: buffer
How it was run: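 Thermodynamic water solubility measured by saturation shake flask, with the concentration of the saturated solution reported.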

[27] = Metabolic stability in human liver microsomes assessed as parent compound remaining at 50 uM […] for 60 mins by LC-ESI/MS analysis; assay type: ADME, Microsome; details: read-out: Stability
[28] = Metabolic stability in Wistar Han rat liver microsomes assessed as parent compound remaining at 50 uM […] for 60 mins by LC-ESI/MS analysis; assay type: ADME, Microsome; details: read-out: Stability
[29] = tested on: Lymphocyte; assay: Genotoxicity in human primary lymphocytes assessed as induction of DNA damage up to 500 uM by GreenScreen assay; assay type: toxicity, cell-based
[30] = tested on: TK6; assay: Genotoxicity in human TK6 cells assessed as induction of DNA damage up to 500 uM by GreenScreen assay; assay type: toxicity, cell-based
[31] = tested on: Lymphocyte; assay: Genotoxicity in human primary lymphocytes up to 1 mM in presence of S9 fraction by GreenScreen assay; assay type: toxicity, cell-based
[32] = tested on: TK6; assay: Genotoxicity in human TK6 up to 1 mM in presence of S9 fraction by GreenScreen assay; assay type: toxicity, cell-based

O=C(O)c1ccccc1-c1ccccc1C(=O)NCCCCCCCn1cc(-c2cccnc2)nn1
viability at 48 h, 1 µM [1]: 80.9%
EC50 [2]: > 500 nM
IC50 [3]: 38.5 nM

NC(=O)c1ccccc1-c1ccccc1C(=O)NCCCCCCCn1cc(-c2cccnc2)nn1
viability at 48 h, 1 µM [1]: 65.7%
EC50 [2]: 289 nM
IC50 [3]: 87.9 nM

CN1CCN(Cc2cn(-c3ccccc3C(=O)NCCCCCCCn3cc(-c4cccnc4)nn3)nn2)CC1
viability at 48 h, 1 µM [1]: 87.7%
EC50 [2]: > 10000 nM
IC50 [3]: 13.6 nM
permeability [4]: < 1%
solubility kinetic [5]: 200 to 500 µM (≈ 109 to 271 µg/mL)
inhibition [6]: inactive
Selectivity ratio [7]: 200

O=C(/C=C/c1cccnc1)NCCCCC1CCN(C(=O)c2ccccc2)CC1 [DAPORINAD]
viability at 48 h, 1 µM [1]: 9.7%
EC50 [2]: 2.5 nM
permeability [4]: 20.5%
Activity [8]: Non-Toxic
Activity [9]: Toxic
Activity [10]: Toxic
Activity [11]: Non-Toxic
Kinetic_solubility [12]: Soluble

O=C(NCCCCCCCn1cc(-c2cccnc2)nn1)c1ccccc1-n1cc(CN2CCC(O)CC2)nn1
viability at 48 h, 1 µM [1]: 91.7%
EC50 [2]: > 10000 nM
IC50 [3]: 41.8 nM
permeability [4]: < 1%
solubility kinetic [5]: 200 to 500 µM (≈ 109 to 272 µg/mL)
inhibition [6]: 30%
Selectivity ratio [7]: 200

N#CN=C(NCCCCCCOc1ccc(Cl)cc1)Nc1ccncc1 [CHS-828]
half-life [13]: 126 min
Activity [14]: Non-Toxic
Activity [15]: Non-Toxic
Activity [16]: Non-Toxic
Activity [17]: Active
Activity [18]: Active
inhibition [19]: Active
Activity [20]: Non-Toxic

O=C(NCCCCCCCn1cc(-c2cccnc2)nn1)c1ccccc1-c1cccnc1
viability at 48 h, 1 µM [1]: 15.1%
EC50 [2]: 36.5 nM
IC50 [3]: 28.5 nM

O=C(NCCCCCCCn1cc(-c2cccnc2)nn1)c1ccccc1-c1c[nH]nn1
viability at 48 h, 1 µM [1]: 23.5%
EC50 [2]: 86.5 nM
IC50 [3]: 42.5 nM

CN(C)Cc1cn(-c2ccccc2C(=O)NCCCCCCCn2cc(-c3cccnc3)nn2)nn1
viability at 48 h, 1 µM [1]: 86.6%
EC50 [2]: 285 nM
IC50 [3]: 42.4 nM
solubility kinetic [5]: 200 to 500 µM (≈ 97.5 to 244 µg/mL)

O=C(NCCCCCCCn1cc(-c2cccnc2)nn1)c1ccccc1-n1cc(CN2CCOCC2)nn1
viability at 48 h, 1 µM [1]: 30%
EC50 [2]: > 500 nM
IC50 [3]: 49.6 nM
solubility kinetic [5]: 200 to 500 µM (≈ 106 to 265 µg/mL)

CC(C)N1CCN(Cc2cn(-c3ccccc3C(=O)NCCCCCCCn3cc(-c4cccnc4)nn3)nn2)CC1
viability at 48 h, 1 µM [1]: 80.2%
EC50 [2]: > 10000 nM
IC50 [3]: 24.7 nM
solubility kinetic [5]: 200 to 500 µM (≈ 114 to 285 µg/mL)
viability at 10 µM [21]: 64.1%

CCOC(=O)C1CCN(Cc2cn(-c3ccccc3C(=O)NCCCCCCCn3cc(-c4cccnc4)nn3)nn2)CC1
viability at 48 h, 1 µM [1]: 14.1%
EC50 [2]: 61.5 nM
IC50 [3]: 20.6 nM
solubility kinetic [5]: 200 to 500 µM (≈ 120 to 300 µg/mL)

O=C(NCCCCCCCn1cc(-c2ccc[n+]([O-])c2)nn1)c1ccccc1-c1ccccc1
viability at 48 h, 1 µM [1]: 103%
IC50 [3]: > 500 nM

O=C(O)c1cccc(-c2ccccc2C(=O)NCCCCCCCn2cc(-c3cccnc3)nn2)c1
viability at 48 h, 1 µM [1]: 78.4%
EC50 [2]: > 500 nM
IC50 [3]: > 500 nM

O=C(O)c1ccc(-c2ccccc2C(=O)NCCCCCCCn2cc(-c3cccnc3)nn2)cc1
viability at 48 h, 1 µM [1]: 22.5%
EC50 [2]: 224 nM
IC50 [3]: > 500 nM

O=C(NCCCCCCCn1cc(-c2cccnc2)nn1)c1ccccc1-n1cc(CN(CCO)CCO)nn1
viability at 48 h, 1 µM [1]: 37.8%
EC50 [2]: > 500 nM
IC50 [3]: 73.8 nM
solubility kinetic [5]: 200 to 500 µM (≈ 110 to 274 µg/mL)

CC(C)(C)NCC(O)c1cc(O)cc(O)c1 (centres undefined) [TERBUTALINE]
permeability [4]: 52.7%

O=C(NCCCCCCCn1cc(-c2cccnc2)nn1)c1ccccc1-n1cc(CN2CCCC2)nn1
viability at 48 h, 1 µM [1]: 88.9%
EC50 [2]: > 10000 nM
IC50 [3]: 25.4 nM
solubility kinetic [5]: 200 to 500 µM (≈ 103 to 257 µg/mL)
viability at 10 µM [21]: 61.9%

O=C(NCCCCCCCn1cc(-c2cccnc2)nn1)c1ccccc1-n1cc(CN2CCCCC2)nn1
viability at 48 h, 1 µM [1]: 15.9%
EC50 [2]: > 500 nM
IC50 [3]: 17.1 nM
solubility kinetic [5]: 200 to 500 µM (≈ 106 to 264 µg/mL)

O=C(NCCCCCCCn1cc(-c2cccnc2)nn1)c1ccccc1-n1ccnn1
viability at 48 h, 1 µM [1]: 10.5%
EC50 [2]: 35.4 nM
IC50 [3]: 3.4 nM
permeability [4]: 10.6%
half-life [22]: 211 min
AUC at 24 h [23]: 1620 ng·h/mL
clearance [24]: 103 mL/min/kg
Vd [25]: 31.3 L/kg
solubility kinetic [5]: 200 to 500 µM (≈ 86.1 to 215 µg/mL)
Therm_solubility [26]: Soluble
remaining at 1 h, 50 µM [27]: 94%
remaining at 1 h, 50 µM [28]: 70%
Activity [29]: Non-Toxic
Activity [8]: Non-Toxic
Activity [9]: Non-Toxic
Activity [10]: Non-Toxic
Activity [11]: Non-Toxic
Activity [17]: Active
Activity [18]: Active
inhibition [19]: Active
Activity [30]: Non-Toxic
Activity [31]: Non-Toxic
Activity [32]: Non-Toxic
